Laboratory results: ChEMBL document CHEMBL4823286, “Synthesis and evaluation of novel 2,4-diaminopyrimidines bearing a sulfoxide moiety as anaplastic lymphoma kinase (ALK) inhibition agents” (Bioorg Med Chem Lett, 2021)

Experiments:
BaF3 = test: Antiproliferative activity against mouse BaF3 cells overexpressing ALK assessed as inhibition of cell proliferation measured by CCK8 assay; assay type: functional, cell-based
In short: (§1)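 Cell proliferation inhibition; IC50 given as mean ± SD of three independent experiments.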

NCI-H2228 = test: Antiproliferative activity against human NCI-H2228 cells assessed as inhibition of cell proliferation measured by CCK8 assay; assay type: functional, cell-based; in short: as §1

Row | SMILES | IC50 (BaF3) [nM] | IC50 (NCI-H2228) [nM]
1 | CC[S+]([O-])c1cc(F)ccc1Nc1nc(Nc2ccc(N(C)CCN(C)C)cc2OC)ncc1Cl (stereo not drawn) | 34.7 | 84.3
2 | CC[S+]([O-])c1cc(F)ccc1Nc1nc(Nc2ccc(N3CCN(C(C)=O)CC3)cc2OC)ncc1Cl (stereo not drawn) | 85.7 | 704
3 | COc1cc(N2CCN(C)CC2)ccc1Nc1ncc(Cl)c(Nc2ccccc2[S+]([O-])C(C)C)n1 (stereo not drawn) | 32.3 | 82.9
4 | CCC(=O)Nc1cc(Nc2ncc(Cl)c(Nc3ccc(F)cc3[S+]([O-])CC)n2)c(OC)cc1N(C)CCN(C)C (stereo not drawn) | 47.2 | 48.1
